Measured values as given in ChEMBL document CHEMBL1147501, “Synthesis and nicotinic acetylcholine receptor binding affinities of 2- and 3-isoxazolyl-8-azabicyclo[3.2.1]octanes” (Bioorg Med Chem Lett, 2004).

molecular target: not listed separately; assay: Inhibition of [3H]-cytisine binding to neuronal nicotinic acetylcholine receptor of rat brain
How it was run: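 Test compounds run as oxalate salts. Ki values are reported as mean ± SEM of three independent experiments, each performed in triplicate.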

| SMILES | Ki [nM] |
| --- | --- |
| CN1CCC[C@H]1c1ccccc1 | 8 |
| Clc1ccc([C@H]2CCC3CCC2N3)cn1 (some centres not stated) | 1.04 |
| Cc1cc(C2CC[C@H]3CCC2N3C)on1 (some centres not stated) | 1470 |
| Clc1ccc(C2CC3CC[C@@H]2N3)cn1 (some centres not stated) | 0.79 |
| Cc1cc(C2CCC3CC[C@@H]2N3)on1 (some centres not stated) | 3 |
| Cc1cc(C2=CC3CCC(C2)N3)on1 (configuration not stated) | 320 |
| Cc1cc(C2=CC3CCC(C2)N3C)on1 (configuration not stated) | 720 |
| Cc1cc([C@@H]2CCC3CCC2N3)on1 (some centres not stated) | 26000 |
| Cc1cc(C2CC3CCC(C2)N3)on1 (stereo in doubt; 15a) | 18000 |
| Cc1cc(C2CC3CCC(C2)N3C)on1 (configuration not stated) | 194 |
| Cc1cc(C2CC3CCC(C2)N3)on1 (stereo in doubt; 15b) | 148 |

molecular target: Neuronal acetylcholine receptor (Rattus norvegicus) (UniProt P04757+P09483+P12389+P12390+P12392+P43144+Q9JLB5+P12391+P43143+P20420+Q05941); assay: Percent Inhibition of [3H]cytisine binding at neuronal nicotinic acetylcholine receptor in rat brain at 100 uM; type: tissue-based

| SMILES | inhibition [%] |
| --- | --- |
| Cc1cc(C2CC3CCC(C2)N3C)on1 (configuration not stated) | 40 |
